Experiment [1] concerns the target T1, 5-hydroxytryptamine receptor 1A (Rattus norvegicus) (UniProt P19327).
T1 sequence (whole entry): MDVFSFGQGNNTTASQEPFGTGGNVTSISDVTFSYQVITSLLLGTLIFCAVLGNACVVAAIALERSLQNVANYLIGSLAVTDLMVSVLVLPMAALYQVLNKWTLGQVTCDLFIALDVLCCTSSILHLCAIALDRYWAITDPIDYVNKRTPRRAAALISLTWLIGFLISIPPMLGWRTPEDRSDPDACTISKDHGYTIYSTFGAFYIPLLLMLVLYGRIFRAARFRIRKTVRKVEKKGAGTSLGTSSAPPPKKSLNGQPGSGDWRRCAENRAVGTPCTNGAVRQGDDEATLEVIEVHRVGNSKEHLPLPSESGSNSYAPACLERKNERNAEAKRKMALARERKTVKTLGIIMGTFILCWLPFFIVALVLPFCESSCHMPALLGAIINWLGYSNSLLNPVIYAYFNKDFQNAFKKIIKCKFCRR
Description: Induction of clear-cut 5-HT motor syndrome in reserpine (5 mg/Kg, sc) pretreated rats at the dose of 32 uM/Kg. The format is functional, organism-based.

The target of experiment [2] is T2, 5-hydroxytryptamine receptor 1A (Rattus norvegicus, UniProt P19327).
T2 sequence (P19327 whole entry): T1 sequence (whole entry)
Description: Binding affinity of 5-hydroxytryptamine 1A receptor using [3H]-8-OH-DPAT as radioligand. In short, it runs like this:
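Membranes from cortex and hippocampus of male Sprague-Dawley rats, pooled from at least six rats, preincubated with 10 µM pargyline. Assay used 2 nM [3H]-8-OH-DPAT, test compound at 1-300 nM and 5 mg/mL tissue in 50 mM Tris-HCl with 4.0 mM CaCl2 and 5.7 mM ascorbate, pH 7.5. Incubated 10 min at 37 °C, filtered on GF/B, scintillation counted.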

In experiment [3] the target is T3, Dopamine receptor (Rattus norvegicus) (UniProt P25115+P19020+P30729+P18901+P61169). Description: Effect of accumulation of DOPA in rat striatum at the dose of 32 umol/kg. The format is functional, tissue-based. The essentials: (§1)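 Test compound given sc in 0.9% NaCl. NSD 1015 (287 µmol/kg sc) given 30 min later to inhibit aromatic L-amino acid decarboxylase; rats decapitated after a further 30 min. Hippocampus and striatum stored at -40 °C for up to 1 week. Perchloric acid homogenates with α-methyl-5-hydroxytryptophan internal standard; 5-HTP and DOPA measured by HPLC-EC. Percent of control, means ± SEM; ANOVA with Tukey test.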

Experiment [4] deals with Rattus norvegicus. Description: Effect of DOPA accumulation in rat striatum at the dose of 32 umol/kg. The format is functional. The essentials:
as §1

Experiment [5] deals with T1, 5-hydroxytryptamine receptor 1A (Rattus norvegicus). Nature of the experiment: Induction of clear-cut 5-HT motor syndrome in reserpine (5 mg/kg, sc) pretreated rats at the dose of 32 micro mol/kg. Format: functional, organism-based.
The target is the same in experiment [6]. Description: Number of rats displaying the 5-HT syndrome or leaving the cage out of the number of rats tested. Format: functional.
For experiment [7], the system named is Rattus norvegicus. Description: Change in body temperature of rats upon administration after 30 minutes (p<0.01). The format is functional. The essentials: (§2)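 Colonic temperature taken with an electrical thermometer probe 3.5 cm deep, before and 30 min after sc injection in saline. Change reported in °C as mean ± SEM; animal numbers as in the cage-leaving test. ANOVA with Tukey test.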

The species entered for experiment [8] is Rattus norvegicus. Nature of the experiment: 5-HT (serotonin) turnover in rat hippocampus (0.05). Format: functional. The essentials:
(§3)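 Rats given compound sc in 0.9% NaCl (screening dose typically 32 µmol/kg); decapitated about 30 min after dosing. Hippocampus and corpus striatum dissected and frozen. Perchloric acid homogenates analysed by HPLC with electrochemical detection. Turnover taken as 5-HIAA/5-HT or DOPAC/DA, expressed as percent of saline control. Means ± SEM; n = 5-7 controls, 4-6 treated. ANOVA with Tukey test.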

The species entered for experiment [9] is Rattus norvegicus. Nature of the experiment: Dopamine (DA) turnover in rat corpus striatum (p<0.01). Format: functional. The essentials:
as §3

In experiment [10] the test system is Rattus norvegicus. Nature of the experiment: Induction of clear-cut 5-HT motor syndrome in normal rats at the dose of 32 umol/kg. The format is functional.
For experiment [11], the system named is Rattus norvegicus. Description: Effect of DOPA accumulation in rat striatum at the dose of 32 umol/kg (p<0.1). The format is functional. The essentials:
as §1

For experiment [12], the target named is T3, Dopamine receptor (Rattus norvegicus). Description: Dopamine (DA) turnover in rat corpus striatum. The format is functional, tissue-based. In short, it runs like this: as §3
Experiment [13] has as its target T1, 5-hydroxytryptamine receptor 1A (Rattus norvegicus). Description: Effect of 5-HT accumulation in rat hippocampus at the dose of 32 umol/kg (p<0.01). The format is functional, tissue-based. The essentials: as §1
Experiment [14] has the same target. Description: Induction of clear-cut 5-HT motor syndrome in normal rats at the dose of 32 micro mol/kg. The format is functional.
Experiment [15] has the same target. Nature of the experiment: 5-HT (serotonin) turnover in rat hippocampus (p<0.01). The format is functional, tissue-based. In short, it runs like this:
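Rats dosed sc (screening dose typically 32 µmol/kg, in 0.9% NaCl, 2 mL/kg); decapitated 5-10 min after the 30-min rating, […]. Hippocampus dissected and frozen. 5-HIAA/5-HT ratio measured by HPLC with electrochemical detection (+0.85 V) after perchloric acid homogenisation. Reported as percent of saline control, mean ± SEM, n = 4-6 per group; ANOVA with Tukey test.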

The test system of experiment [16] is Rattus norvegicus. Nature of the experiment: Ability produce 5-HT motor syndrome in reserpine (5 mg/kg, sc) pretreated rats at the dose of 3.2 micro mol/kg. Format: functional.
Experiment [17] deals with Rattus norvegicus. Description: Antagonistic effect on body temperature of rat induced by (R)-1 at the dose of 32 and 1 umol/kg of compound (R)-1. The format is functional. The essentials:
(§4)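 Compound (32 µmol/kg sc) or saline injected 10 min before (R)-8-OH-DPAT (1.0 µmol/kg sc). Colonic temperature taken before injection and 30 min later; result is the change from the preinjection value. One-way ANOVA with Tukey HSD test.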

Experiment [18] concerns the target T1, 5-hydroxytryptamine receptor 1A (Rattus norvegicus). Nature of the experiment: Antagonistic effect on 5-HT syndrome or behavior of rat induced by (R)-1 at the dose of 32 and 1.0 umol/kg of compound (R)-1. The format is functional. In short, it runs like this: (§5)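 Compound (32 µmol/kg sc) or saline injected 10 min before (R)-8-OH-DPAT (1.0 µmol/kg sc). Flat body posture, forepaw treading and hindlimb abduction scored during 30 min of observation. Results as number of rats showing the behaviour out of number tested; Fisher's exact probability test.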

In experiment [19] the test system is Rattus norvegicus. Nature of the experiment: Change in body temperature of rats upon administration after 30 minutes. The format is functional. In short, it runs like this:
as §2

Experiment [20] has as its target T1, 5-hydroxytryptamine receptor 1A (Rattus norvegicus). Description: 5-HT (serotonin) turnover in rat hippocampus. Format: functional, tissue-based. In short, it runs like this: as §3
The test system of experiment [21] is Rattus norvegicus. Nature of the experiment: Antagonistic effect on body temperature of rat induced by (R)-1 at the dose of 32 and 1.0 umol/kg of compound (R)-1. Format: functional. The essentials: as §4
The test system of experiment [22] is Rattus norvegicus. Description: Antagonistic effect on 5-HT syndrome or behavior of rat at the dose of 32 umol/kg with saline. The format is functional. In short, it runs like this: as §5
Experiment [23] concerns Rattus norvegicus. Description: Antagonistic effect on body temperature of rat induced by (R)-1 at the dose of 32 umol/kg with saline. Format: functional. The essentials: as §4
In experiment [24] the test system is Rattus norvegicus. Description: Antagonistic effect on 5-HT syndrome or behavior of rat induced by (R)-8-hydroxy-DPAT at the dose of 32 and 1.0 umol/kg. The format is functional. In short, it runs like this:
as §5

In the case of `CCCN(CCC)C1CCc2cccc(C(=O)OC)c2C1` (racemic), in experiment [1], the Behavioral effect came out at 4. Affinity in experiment [2] was put at a Ki of 2.4 nM. The figures for the Accumulation (in experiment [3]; in the experiment on Rattus norvegicus [4]) were 81 and 59, respectively.
Take `CCCN(CCC)C1CCc2ccccc2C1` (racemic): the Behavioral effect (in experiment [5]; in the experiment on Rattus norvegicus [10]) was 4 in each case. Besides, the No. of rats in experiment [6] turned out to be 4. Moreover, affinity in experiment [2] was put at a Ki of 37 nM. In the experiment with Rattus norvegicus [7], this compound registered a Temperature of -2. Further, the Turnover in the experiment filed under Rattus norvegicus [8] was 60; in the experiment listed under Rattus norvegicus [9] it was 46.
In the case of `C#Cc1cccc2c1C[C@H](N(CCC)CCC)CC2`, the Accumulation in the experiment with Rattus norvegicus [11] worked out at 50; in [13] it was 43; in experiment [3], 59. The Turnover in experiment [12] is 78; in experiment [15] it was 73. The Behavioral effect in experiment [5] and in experiment [14] was 4 in each case. Besides, the No. of rats in experiment [6] was determined as 0. Also, the Ki in [2] came out at 22 nM. The compound also came in with a Temperature in the experiment with Rattus norvegicus [7] of -1.6.
For the compound `CCCN(CCC)C1CCc2cccc(CO)c2C1` (racemic), the Ki in experiment [2] was found to be 25 nM. In addition, the Behavioral effect in the experiment on Rattus norvegicus [16] stood at 3.
As to `CCCN(CCC)[C@@H]1CCc2cccc(OS(=O)(=O)C(F)(F)F)c2C1`, the Temperature in the experiment on Rattus norvegicus [17] is recorded as -4.18; with Rattus norvegicus [19] it was 0.5. Besides, the Turnover is 93 in experiment [12] and 106 in experiment [20]. Also, the Effect in [18] turned out to be 4. Besides, the No. of rats in [6] was determined as 4. The compound further showed a Behavioral effect with Rattus norvegicus [10] of 0.
Regarding `CCCN(CCC)[C@H]1CCc2c(F)ccc(O)c2C1`, the figures for the Temperature in the experiment on Rattus norvegicus [21] and in the experiment on Rattus norvegicus [23] were -0.76 and -0.02, respectively. In addition, the Effect with Rattus norvegicus [22] and in the experiment with Rattus norvegicus [24] was 0 in each case.

Values taken from ChEMBL document CHEMBL1127085, “Derivatives of 2-(dipropylamino)tetralin: effect of the C8-substituent on the interaction with 5-HT1A receptors” (J Med Chem, 1993).
